# Test system: HEK-293T
# Assay: Multiplex assay against HEK293T;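 as to Population Tubulin-Different-Phenotype (%): share of the cells with healthy nuclei that show this phenotype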
# Format: toxicity, cell-based
# Conditions: human
# How it was run: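 Live cells carried four stains from seeding: Hoechst33342, BioTracker Green Microtubule Cytoskeleton Dye, MitoTracker Red and Annexin V Alexa Fluor 680. They were imaged on a CQ1 microscope at 37°C and 5% CO2 after compound addition. Using CellPathfinder machine-learning gating, cells were split into Hoechst high-intensity objects or normal cells, normal cells into healthy, pyknosed or fragmented nuclei, and pyknosed cells into mitotic or apoptotic; tubulin, mitochondrial-mass and membrane-permeability phenotypes are per cents of healthy-nucleus cells.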
# [1] = 12 h, 1 µM, compound concentration 1 uM, replicate 1
# [2] = 12 h, 1 µM, compound concentration 1 uM, replicate 2
# [3] = 12 h, 10 µM, compound concentration 10 uM, replicate 1
# [4] = 12 h, 10 µM, compound concentration 10 uM, replicate 2
# [5] = 24 h, 1 µM, compound concentration 1 uM, replicate 1
# [6] = 24 h, 1 µM, compound concentration 1 uM, replicate 2
# [7] = 24 h, 10 µM, compound concentration 10 uM, replicate 1
# [8] = 24 h, 10 µM, compound concentration 10 uM, replicate 2
# [9] = 48 h, 1 µM, compound concentration 1 uM, replicate 1
# [10] = 48 h, 1 µM, compound concentration 1 uM, replicate 2
# [11] = 48 h, 10 µM, compound concentration 10 uM, replicate 1
# [12] = 48 h, 10 µM, compound concentration 10 uM, replicate 2
compound,measurement,setting,value
COc1ncc(-c2ccc3nccc(-c4ccnnc4)c3c2)cc1NS(=O)(=O)c1ccc(F)cc1F [OMIPALISIB],Population Apoptotic (%),[1],60%
same,Population Fragmented Nuclei (%),[1],17%
same,Population Healthy Nuclei (%),[1],18%
same,Population Hoechst High Intensity Objects (%),[1],20%
same,Population Membrane Permeable-Phenotype (%),[1],2%
same,Population Mitochondria Different-Phenotype (%),[1],81%
same,Population Mitotic Cells (%),[1],39%
same,Population Normal (%),[1],80%
same,Population Pyknosed Nuclei (%),[1],64%
same,Population Tubulin-Different-Phenotype (%),[1],24%
same,Total Cell Count,[1],255
same,Population Apoptotic (%),[2],27%
same,Population Fragmented Nuclei (%),[2],8%
same,Population Healthy Nuclei (%),[2],14%
same,Population Hoechst High Intensity Objects (%),[2],6%
same,Population Membrane Permeable-Phenotype (%),[2],0%
same,Population Mitochondria Different-Phenotype (%),[2],37%
same,Population Mitotic Cells (%),[2],72%
same,Population Normal (%),[2],93%
same,Population Pyknosed Nuclei (%),[2],77%
same,Population Tubulin-Different-Phenotype (%),[2],16%
same,Total Cell Count,[2],180
same,Population Apoptotic (%),[3],62%
same,Population Fragmented Nuclei (%),[3],12%
same,Population Healthy Nuclei (%),[3],20%
same,Population Hoechst High Intensity Objects (%),[3],22%
same,Population Membrane Permeable-Phenotype (%),[3],0%
same,Population Mitochondria Different-Phenotype (%),[3],97%
same,Population Mitotic Cells (%),[3],37%
same,Population Normal (%),[3],77%
same,Population Pyknosed Nuclei (%),[3],67%
same,Population Tubulin-Different-Phenotype (%),[3],39%
same,Total Cell Count,[3],238
same,Population Apoptotic (%),[4],34%
same,Population Fragmented Nuclei (%),[4],4%
same,Population Healthy Nuclei (%),[4],12%
same,Population Hoechst High Intensity Objects (%),[4],6%
same,Population Membrane Permeable-Phenotype (%),[4],5%
same,Population Mitochondria Different-Phenotype (%),[4],42%
same,Population Mitotic Cells (%),[4],65%
same,Population Normal (%),[4],93%
same,Population Pyknosed Nuclei (%),[4],83%
same,Population Tubulin-Different-Phenotype (%),[4],26%
same,Total Cell Count,[4],161
same,Population Apoptotic (%),[5],47%
same,Population Fragmented Nuclei (%),[5],21%
same,Population Healthy Nuclei (%),[5],6%
same,Population Hoechst High Intensity Objects (%),[5],22%
same,Population Mitochondria Different-Phenotype (%),[5],71%
same,Population Mitotic Cells (%),[5],52%
same,Population Normal (%),[5],77%
same,Population Pyknosed Nuclei (%),[5],71%
same,Population Tubulin-Different-Phenotype (%),[5],50%
same,Total Cell Count,[5],280
same,Population Apoptotic (%),[6],29%
same,Population Fragmented Nuclei (%),[6],5%
same,Population Healthy Nuclei (%),[6],14%
same,Population Hoechst High Intensity Objects (%),[6],6%
same,Population Membrane Permeable-Phenotype (%),[6],0%
same,Population Mitochondria Different-Phenotype (%),[6],40%
same,Population Mitotic Cells (%),[6],70%
same,Population Normal (%),[6],93%
same,Population Pyknosed Nuclei (%),[6],79%
same,Population Tubulin-Different-Phenotype (%),[6],24%
same,Total Cell Count,[6],178
same,Population Apoptotic (%),[7],53%
same,Population Fragmented Nuclei (%),[7],14%
same,Population Healthy Nuclei (%),[7],20%
same,Population Hoechst High Intensity Objects (%),[7],24%
same,Population Membrane Permeable-Phenotype (%),[7],2%
same,Population Mitochondria Different-Phenotype (%),[7],91%
same,Population Mitotic Cells (%),[7],46%
same,Population Normal (%),[7],75%
same,Population Pyknosed Nuclei (%),[7],64%
same,Population Tubulin-Different-Phenotype (%),[7],52%
same,Total Cell Count,[7],228
same,Population Apoptotic (%),[8],37%
same,Population Fragmented Nuclei (%),[8],5%
same,Population Healthy Nuclei (%),[8],19%
same,Population Hoechst High Intensity Objects (%),[8],11%
same,Population Membrane Permeable-Phenotype (%),[8],3%
same,Population Mitochondria Different-Phenotype (%),[8],57%
same,Population Mitotic Cells (%),[8],63%
same,Population Normal (%),[8],88%
same,Population Pyknosed Nuclei (%),[8],75%
same,Population Tubulin-Different-Phenotype (%),[8],46%
same,Total Cell Count,[8],150
same,Population Fragmented Nuclei (%),[9],30%
same,Population Healthy Nuclei (%),[9],5%
same,Population Hoechst High Intensity Objects (%),[9],22%
same,Population Membrane Permeable-Phenotype (%),[9],0%
same,Population Mitochondria Different-Phenotype (%),[9],75%
same,Population Normal (%),[9],77%
same,Population Pyknosed Nuclei (%),[9],64%
same,Population Tubulin-Different-Phenotype (%),[9],41%
same,Total Cell Count,[9],286
same,Population Apoptotic (%),[10],44%
same,Population Fragmented Nuclei (%),[10],7%
same,Population Healthy Nuclei (%),[10],36%
same,Population Hoechst High Intensity Objects (%),[10],7%
same,Population Membrane Permeable-Phenotype (%),[10],1%
same,Population Mitochondria Different-Phenotype (%),[10],40%
same,Population Mitotic Cells (%),[10],55%
same,Population Normal (%),[10],92%
same,Population Pyknosed Nuclei (%),[10],55%
same,Population Tubulin-Different-Phenotype (%),[10],35%
same,Total Cell Count,[10],181
same,Population Apoptotic (%),[11],40%
same,Population Fragmented Nuclei (%),[11],20%
same,Population Healthy Nuclei (%),[11],24%
same,Population Hoechst High Intensity Objects (%),[11],21%
same,Population Membrane Permeable-Phenotype (%),[11],5%
same,Population Mitochondria Different-Phenotype (%),[11],76%
same,Population Mitotic Cells (%),[11],59%
same,Population Normal (%),[11],78%
same,Population Pyknosed Nuclei (%),[11],55%
same,Population Tubulin-Different-Phenotype (%),[11],57%
same,Total Cell Count,[11],202
same,Population Apoptotic (%),[12],38%
same,Population Fragmented Nuclei (%),[12],8%
same,Population Healthy Nuclei (%),[12],38%
same,Population Hoechst High Intensity Objects (%),[12],7%
same,Population Membrane Permeable-Phenotype (%),[12],0%
same,Population Mitochondria Different-Phenotype (%),[12],49%
same,Population Mitotic Cells (%),[12],61%
same,Population Normal (%),[12],92%
same,Population Pyknosed Nuclei (%),[12],54%
same,Population Tubulin-Different-Phenotype (%),[12],54%
same,Total Cell Count,[12],163
